# The source made the active and inactive calls. No cut-off for these calls is given here.
# Columns and labels:
# [1] = test system: Trichoderma viride; assay: Antifungal activity against Trichoderma viride MTCC 1107 assessed as zone of inhibition at 80 uM after 48 hrs by disc diffusion method; assay type: functional; conditions: MTCC 1107, 48 h, read-out: IZ
# Method in brief: (§1)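 Spores from 4-day potato dextrose agar cultures, suspended in sterile water at 1.5 × 10⁵ CFU/mL. 0.2 mL was spread on potato dextrose agar. 5 mm filter-paper discs soaked with test compound were laid on the lawn. Incubation was 48 h at 28 °C, then the inhibition zone was measured in mm. Fluconazole was the positive control and acetone the negative control.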
# [2] = test system: QG-56; assay: Cytotoxicity against human QG56 cells after 24 hrs by MTT assay; assay type: functional, cell-based
# Method in brief: (§2)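 The MTT assay seeded 5 × 10⁴ cells per well and grew them 24 h in RPMI 1640 with compound at 2.5–200 µM. Medium without cells was the blank and adriamycin the positive control. MTT was added for 4 h at 37 °C, formazan was solubilised, and absorbance was read at 570 nm. IC50 is the concentration that cuts viability 50% against untreated cells.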
# [3] = test system: HCT-116; assay: Cytotoxicity against human HCT116 cells after 24 hrs by MTT assay; assay type: functional, cell-based; method in brief: as §2
# [4] = test system: Trichoderma viride; assay: Antifungal activity against Trichoderma viride MTCC 1107 assessed as zone of inhibition at 20 uM after 48 hrs by disc diffusion method; assay type: functional; conditions: MTCC 1107, 48 h, read-out: IZ; method in brief: as §1
# [5] = test system: Salmonella typhi; assay: Antimicrobial activity against Salmonella typhi ATCC 23564 assessed as diameter of inhibition zone at 40 uM after 24 hrs by Kirby -Baur disc diffusion method; assay type: functional; conditions: Salmonella enterica subsp. enterica serovar Typhi
# [6] = test system: Aspergillus niger; assay: Antifungal activity against Aspergillus niger MTCC 1108 after 48 hrs; assay type: functional
# [7] = test system: Escherichia coli; assay: Antimicrobial activity against Escherichia coli ATCC 35218 assessed as diameter of inhibition zone at 40 uM after 24 hrs by Kirby -Baur disc diffusion method; assay type: functional; conditions: ATCC 35218, 24 h, read-out: DIZ
# Method in brief: (§3)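 Kirby-Bauer disc diffusion was used. Acetone stocks (160 µM) were serially doubled down to 80, 40 and 20 µM. 4 µL of each went onto 5 mm sterile paper discs, which were dried 30 min at 50 °C. Inoculum was 1.5 × 10⁸ CFU/mL diluted to 3 × 10² CFU/mL, and 50 µL was spread on Mueller-Hinton agar. After 24 h at 37 °C the inhibition-zone diameter was measured. Ciprofloxacin served as positive control.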
# [8] = test system: HepG2; assay: Cytotoxicity against human HepG2 cells after 24 hrs by MTT assay; assay type: functional, cell-based; method in brief: as §2
# [9] = test system: Escherichia coli; assay: Antimicrobial activity against Escherichia coli ATCC 35218 assessed as diameter of inhibition zone at 20 uM after 24 hrs by Kirby -Baur disc diffusion method; assay type: functional; conditions: ATCC 35218, 24 h, read-out: DIZ; method in brief: as §3
# [10] = test system: Aspergillus niger; assay: Antifungal activity against Aspergillus niger MTCC 1108 assessed as zone of inhibition at 80 uM after 48 hrs by disc diffusion method; assay type: functional; method in brief: as §1
# [11] = test system: Bacillus cereus; assay: Antimicrobial activity against Bacillus cereus MTCC 7350 assessed as diameter of inhibition zone at 40 uM after 24 hrs by Kirby -Baur disc diffusion method; assay type: functional; method in brief: as §3
# [12] = test system: Aspergillus flavus; assay: Antifungal activity against Aspergillus flavus MTCC 1021 after 48 hrs; assay type: functional
# [13] = test system: Salmonella typhi; assay: Antimicrobial activity against Salmonella typhi ATCC 23564 after 24 hrs by broth micro serial dilution method; assay type: functional, Salmonella enterica subsp. enterica serovar Typhi; conditions: Salmonella enterica, ATCC 23564, 24 h
# [14] = test system: Bacillus cereus; assay: Antimicrobial activity against Bacillus cereus MTCC 7350 assessed as diameter of inhibition zone at 80 uM after 24 hrs by Kirby -Baur disc diffusion method; assay type: functional; conditions: MTCC 7350, 24 h, read-out: DIZ; method in brief: as §3
# [15] = test system: Mus musculus; assay: Antiinflammatory activity in mouse assessed as inhibition of carrageenan-induced increase in paw volume at 200 mg/kg administered 1 hr prior to carrageenan challenge measured after 3 hrs relative to control; assay type: functional
# Method in brief: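 Mice were fasted 2 h and placed in groups of five. Controls received saline i.p. Phenylbutazone was given at 100 mg/kg i.p., curcumin at 200 mg/kg i.p., and derivatives at 200 mg/kg. After 1 h, 0.1 mL of 1% carrageenan in saline was injected subplantar into the right hind paw. Paw volume was followed by plethysmometer for 3 h, and % inhibition was calculated as (Vc − Vt)/Vc × 100.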
# [16] = test system: Escherichia coli; assay: Antimicrobial activity against Escherichia coli ATCC 35218 after 24 hrs by broth micro serial dilution method; assay type: functional; conditions: ATCC 35218, 24 h
# Method in brief: (§4)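 This was broth microdilution in autoclaved Mueller-Hinton broth. 150 µL of compound per well was serially diluted […], and 50 µL of test organism was added. Plates were incubated 24 h at 37 °C and optical density was read.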
# [17] = test system: Curvularia lunata; assay: Antifungal activity against Curvularia lunata MTCC 581 assessed as zone of inhibition at 20 uM after 48 hrs by disc diffusion method; assay type: functional; conditions: MTCC 581, 48 h, read-out: IZ; method in brief: as §1
# [18] = test system: Trichoderma viride; assay: Antifungal activity against Trichoderma viride MTCC 1107 assessed as zone of inhibition at 40 uM after 48 hrs by disc diffusion method; assay type: functional; conditions: MTCC 1107, 48 h, read-out: IZ; method in brief: as §1
# [19] = test system: Pseudomonas aeruginosa; assay: Antimicrobial activity against Pseudomonas aeruginosa ATCC 15499 after 24 hrs by broth micro serial dilution method; assay type: functional; conditions: ATCC 15499, 24 h; method in brief: as §4
# [20] = test system: Curvularia lunata; assay: Antifungal activity against Curvularia lunata MTCC 581 after 48 hrs; assay type: functional; conditions: MTCC 581, 48 h
# [21] = test system: Pseudomonas aeruginosa; assay: Antimicrobial activity against Pseudomonas aeruginosa ATCC 15499 assessed as diameter of inhibition zone at 80 uM after 24 hrs by Kirby -Baur disc diffusion method; assay type: functional; method in brief: as §3
# [22] = test system: Staphylococcus aureus; assay: Antimicrobial activity against Staphylococcus aureus ATCC 11632 after 24 hrs by broth micro serial dilution method; assay type: functional; conditions: ATCC 11632, 24 h; method in brief: as §4
# [23] = test system: Salmonella typhi; assay: Antimicrobial activity against Salmonella typhi ATCC 23564 assessed as diameter of inhibition zone at 20 uM after 24 hrs by Kirby -Baur disc diffusion method; assay type: functional; conditions: Salmonella enterica subsp. enterica serovar Typhi
# [24] = test system: Escherichia coli; assay: Antimicrobial activity against Escherichia coli ATCC 35218 assessed as diameter of inhibition zone at 80 uM after 24 hrs by Kirby -Baur disc diffusion method; assay type: functional; conditions: ATCC 35218, 24 h, read-out: DIZ; method in brief: as §3
# [25] = test system: Staphylococcus aureus; assay: Antimicrobial activity against Staphylococcus aureus ATCC 11632 assessed as diameter of inhibition zone at 80 uM after 24 hrs by Kirby -Baur disc diffusion method; assay type: functional; conditions: ATCC 11632, 24 h, read-out: DIZ; method in brief: as §3
# [26] = test system: Staphylococcus aureus; assay: Antimicrobial activity against Staphylococcus aureus ATCC 11632 assessed as diameter of inhibition zone at 20 uM after 24 hrs by Kirby -Baur disc diffusion method; assay type: functional; method in brief: as §3
# [27] = test system: Salmonella typhi; assay: Antimicrobial activity against Salmonella typhi ATCC 23564 assessed as diameter of inhibition zone at 80 uM after 24 hrs by Kirby -Baur disc diffusion method; assay type: functional, Salmonella enterica subsp. enterica serovar Typhi; conditions: Salmonella enterica, ATCC 23564, 24 h; read-out: DIZ
# [28] = test system: Bacillus cereus; assay: Antimicrobial activity against Bacillus cereus MTCC 7350 assessed as diameter of inhibition zone at 20 uM after 24 hrs by Kirby -Baur disc diffusion method; assay type: functional; method in brief: as §3
# [29] = test system: Aspergillus flavus; assay: Antifungal activity against Aspergillus flavus MTCC 1021 assessed as zone of inhibition at 80 uM after 48 hrs by disc diffusion method; assay type: functional; method in brief: as §1
# [30] = test system: Trichoderma viride; assay: Antifungal activity against Trichoderma viride MTCC 1107 after 48 hrs; assay type: functional; conditions: MTCC 1107, 48 h
# [31] = test system: Curvularia lunata; assay: Antifungal activity against Curvularia lunata MTCC 581 assessed as zone of inhibition at 80 uM after 48 hrs by disc diffusion method; assay type: functional; conditions: MTCC 581, 48 h, read-out: IZ; method in brief: as §1
# [32] = test system: Staphylococcus aureus; assay: Antimicrobial activity against Staphylococcus aureus ATCC 11632 assessed as diameter of inhibition zone at 40 uM after 24 hrs by Kirby -Baur disc diffusion method; assay type: functional; conditions: ATCC 11632, 24 h, read-out: DIZ; method in brief: as §3
# [33] = test system: HeLa; assay: Cytotoxicity against human HeLa cells after 24 hrs by MTT assay; assay type: functional, cell-based; method in brief: as §2
# [34] = test system: Curvularia lunata; assay: Antifungal activity against Curvularia lunata MTCC 581 assessed as zone of inhibition at 40 uM after 48 hrs by disc diffusion method; assay type: functional; conditions: MTCC 581, 48 h, read-out: IZ; method in brief: as §1
# [35] = test system: Bacillus cereus; assay: Antimicrobial activity against Bacillus cereus MTCC 7350 after 24 hrs by broth micro serial dilution method; assay type: functional; conditions: MTCC 7350, 24 h; method in brief: as §4
smiles,measurement,setting,value
COc1cc(/C=C/c2nn(-c3ccccc3)c(/C=C/c3ccc(O)c(OC)c3)c2/N=N/c2ccc(S(=O)(=O)Nc3nc(C)cc(C)n3)cc2)ccc1O,zone of inhibition at 80 µM,[1],22 mm
same,IC50,[2],100 µM
same,IC50,[3],Not Active
same,zone of inhibition at 20 µM,[4],18 mm
same,diameter of the inhibition zone (DIZ),[5],inactive
same,MIC,[6],inactive
same,zone of inhibition at 40 µM,[7],11 mm
same,IC50,[8],> 100 µM
same,zone of inhibition at 20 µM,[9],9 mm
same,inhibition zone (IZ),[10],inactive
same,diameter of the inhibition zone (DIZ),[11],inactive
same,MIC,[12],inactive
same,MIC,[13],> 80 µM
same,zone of inhibition at 80 µM,[14],9 mm
same,inhibition in vivo at 200 mg/kg,[15],37%
same,MIC,[16],> 80 µM
same,zone of inhibition at 20 µM,[17],18 mm
same,zone of inhibition at 40 µM,[18],19 mm
same,MIC,[19],> 80 µM
same,MIC,[20],20 µM
same,diameter of the inhibition zone (DIZ),[21],inactive
same,MIC,[22],> 80 µM
same,diameter of the inhibition zone (DIZ),[23],inactive
same,zone of inhibition at 80 µM,[24],12 mm
same,zone of inhibition at 80 µM,[25],9 mm
same,diameter of the inhibition zone (DIZ),[26],inactive
same,zone of inhibition at 80 µM,[27],9 mm
same,diameter of the inhibition zone (DIZ),[28],inactive
same,inhibition zone (IZ),[29],inactive
same,MIC,[30],20 µM
same,zone of inhibition at 80 µM,[31],22 mm
same,zone of inhibition at 40 µM,[32],8 mm
same,IC50,[33],50 µM
same,zone of inhibition at 40 µM,[34],19 mm
same,MIC,[35],> 80 µM

# From ChEMBL document CHEMBL2384906, “Biological activity, design, synthesis and structure activity relationship of some novel derivatives of curcumin containing sulfonamides” (Eur J Med Chem, 2013)
